Assay results of several laboratories.
Target: Dual specificity protein kinase CLK2 (CLK2, Homo sapiens, UniProt P49760)

SMILES	read-out	mode	technique	tested at	quantity	value
CC(C1CC1)n1cnc2c(NCc3cccc(C(F)(F)F)c3)nc(NCCN(C)C)nc21 (stereo not drawn)	enzyme activity	inhibitor		5 µM	inhibition	> 50%
FC(F)c1nc2ccccc2n1-c1nc(N2CCOCC2)nc(N2CCOCC2)n1	enzyme activity	inhibitor		10 µM	remaining activity	85%
CC(=O)Nc1c(C(C)=O)c(=O)n(C)c2nc(-c3ccc(Cl)cc3Cl)c(-c3ccc(Cl)cc3)cc12	cell-free assay		competition with immobilised ligand	1 µM	remaining binding	100%
CC(C)(C)c1nc2c(s1)c1nc(N)ncc1c1ccc(NS(=O)(=O)c3c(F)cccc3F)c(F)c12	enzyme activity	inhibitor	radiometric	1 µM	remaining activity	90%
COCCOc1nc(-c2ccc(Cl)nc2)nc2c1CN(C(=O)c1ncn3ccccc13)CC2	cell-free assay		competition with immobilised ligand	0.1 µM	remaining binding	100%
COc1cc(Cl)c(C(=O)N[C@@H](CN[C@H]2CC[C@@H](N)CC2)Cc2ccc(C#N)cc2)cc1-c1ccc(CN[C@H](C)c2ccc(C)cc2)o1	enzyme activity	inhibitor		1 µM	remaining activity	92%
CC(C)(O)[C@H]1CC[C@H](Nc2ccc3ncc(-c4cccc(C(F)(F)F)c4)n3n2)CC1	enzyme activity	inhibitor		1 µM	remaining activity	15.8%
CCN1CCC2(CC1)NC(=O)c1c(c3ccc(Cl)c(Cl)c3n1C)C2C#N (racemic)	thermal stability		DSF	10 µM	ΔTm	1.4 °C
CS(=O)(=O)CCNCc1ccc(-c2ccc3ncnc(Nc4ccc(OCc5cccc(F)c5)c(Cl)c4)c3c2)o1	cell-free assay			0.5 µM	remaining signal	95.1%
Nc1nc(Nc2ccc(S(N)(=O)=O)cc2)sc1C(=O)c1ccccc1[N+](=O)[O-]	enzyme activity	inhibitor		0.1 µM	inhibition	60 to 66%
Cc1cnc(NC2CCOCC2)nc1-n1cnc(C(=O)NC(CN)c2cc(F)cc(Cl)c2)c1 (stereo not drawn)	enzyme activity	inhibitor	radiometric	1 µM	remaining activity	78%
Cn1c2c(c3ccc(Cl)c(Cl)c31)C(C#N)C1(CCCCC1)NC2=O (racemic)	thermal stability		DSF	10 µM	ΔTm	2.1 °C
COc1cc2ncnc(Nc3ccc(F)c(Cl)c3)c2cc1OCCCN1CCOCC1	cell-free assay			0.5 µM	remaining signal	94.8%
O=S(=O)(NC1CCC(c2cc(F)ccc2F)(S(=O)(=O)c2ccc(Cl)cc2)CC1)C(F)(F)F (stereo not drawn)	cell-free assay		competition with immobilised ligand	1 µM	remaining binding	100%
CCC1(CC)NC(=O)c2c(c3ccc(Cl)c(Cl)c3n2C)C1C#N (stereo not drawn)	thermal stability		DSF	10 µM	ΔTm	1.3 °C
Clc1ccc(Nc2nnc(Cc3ccncc3)c3ccccc23)cc1	cell-free assay			0.5 µM	remaining signal	87.6%
COc1cc2ncnc(Nc3ccc(Oc4ccccc4)c(C)c3C)c2cc1OC	enzyme activity	inhibitor		1 µM	inhibition	3%
Cc1cc(NC(=O)c2cccc3cc(-c4cccc5[nH]nc(N)c45)ccc23)ccc1F	enzyme activity	inhibitor		0.1 µM	activity vs control	95%

SMILES	read-out	mode	technique	tested at	quantity	value
CCN(CC)c1ccc(C2=NNC(=O)CC2C)cc1[N+](=O)[O-] (stereo not drawn)	enzyme activity	inhibitor		10 µM	remaining activity	96%
COc1cc(Nc2cnc(C#N)c(O[C@H](C)CN(C)C)n2)ncc1-c1cnn(C)c1	enzyme activity	inhibitor	radiometric	10 µM	remaining activity	50%
Cn1c2c(c3ccc(Cl)c(Cl)c31)C(C#N)C(C)(C)NC2=O (stereo not drawn)	thermal stability		DSF	10 µM	ΔTm	3.2 °C
O=C1Nc2ccc(Cl)cc2C1=Cc1cc(Cl)c(O)c(Cl)c1	cell-free assay			0.5 µM	remaining signal	95.5%
O=C(NCc1ncc(C(F)(F)F)cc1Cl)c1ccc2c(c1)C1(CCS(=O)(=O)CC1)[C@@H](C1CC1)N2S(=O)(=O)c1ccc(F)cc1	cell-free assay		competition with immobilised ligand	1 µM	remaining binding	82%
COc1cc(/C=C/C(=O)CC(=O)/C=C/c2ccc(O)c(OC)c2)ccc1O	enzyme activity	inhibitor		1 µM	activity vs control	48%
CN(C)C1CCN(CC#Cc2nn(C3CCCC3)c3nc(NCc4ccccc4)ncc23)C1 (stereo not drawn)	enzyme activity	inhibitor	FRET	0.1 µM	inhibition	8%
FC(F)(F)Oc1cccc(-c2cnc3ccc(-c4ccncc4)nn23)c1	enzyme activity	inhibitor	radiometric	5 µM	activity vs control	0.623%
COc1cccc(CNC(=O)c2nc3scc(COCc4ccc(C(=O)O)cc4)c3c(=O)[nH]2)c1	cell-free assay		competition with immobilised ligand	1 µM	remaining binding	92.4%
COc1cccc2c(NCc3ccccc3)nc(-n3c(N)nc4ccccc43)nc12	target engagement in cells	inhibitor	chemoproteomics	20 mM	inhibition	-12.9%
CCOCCn1cc(C(=O)Nc2ccc(-n3nc(-c4cccnc4)cc3C(F)(F)F)cn2)ccc1=O	cell-free assay		competition with immobilised ligand	1 µM	remaining binding	86%
Cn1cnc(Br)c1C1=CN(c2ncnc3[nH]cnc23)CCS1	enzyme activity	inhibitor	radiometric	50 nM	inhibition	46.1%
CS(=O)(=O)N1CCCC(NC(=O)[C@H](CCC2CCCCC2)NC(=O)c2ccc(CNC(=O)c3cnc4ccccn34)cc2)C1 (stereo partly drawn)	cell-free assay		competition with immobilised ligand	0.1 µM	remaining binding	98%
O=C(CSc1nc2nccnc2c(=O)n1CCc1ccccc1)Nc1nccs1	enzyme activity	inhibitor		10 µM	inhibition	15%
Cc1ccc(NC(=O)c2ccc(C)c(C(F)(F)F)c2)cc1C#Cc1nn(C2CCC(O)CC2)c2ncnc(N)c12 (stereo not drawn)	cell-free assay			10 µM	remaining signal	47%
Cn1c2c(c3ccc(Cl)c(Cl)c31)C(C#N)C1(CCCC1)NC2=O (stereo not drawn)	thermal stability		DSF	10 µM	ΔTm	1.7 °C
CCCOc1ccc([C@H]2[C@H](C(=O)O)[C@@H](c3ccc4c(c3)OCO4)CN2CC(=O)Nc2c(CC)cccc2CC)cc1	cell-free assay		competition with immobilised ligand	1 µM	remaining binding	91%
Cc1sc(C(=O)NC2COC2)cc1-n1cc(NC(=O)Nc2c(F)cccc2Cl)cn1	enzyme activity	inhibitor		10 µM	remaining activity	100%
